# The array DNA melting data of Ke et al. (doi:10.1101/2024.01.08.574731)
# Columns and labels:
# [1] = melting temperature; fluorescence melt of hairpins on a sequencing array, two-state fit, raised by 9.35 °C to match UV melts; settings: sodium 0.088 M
# How it was run: (§1)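 Two-state fits, bootstrapped, provided melting temperature and folding enthalpy from Cy3 fluorescence normalised to pre-quench Cy3 and to control constructs. Library hairpins with annealed Cy3 and quencher oligos were imaged on a sequenced MiSeq flow cell in 50 mM Na-HEPES pH 8.0, 25 mM NaCl, at 2.5 °C intervals up to 60 °C. Four replicates were combined with inverse-variance weighting. A 9.35 °C upward shift was applied to fitted temperatures to match UV melts.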
# [2] = folding enthalpy; higher = less favourable; fluorescence melt of hairpins on a sequencing array, two-state fit; settings: sodium 0.088 M
# How it was run: as §1
Sequence,Tm [1],folding enthalpy [2]
GCGCCGTCGAAAGACCGC (((..(((....)))))),50.8 °C,-23.1 kcal/mol
GATCGGGGAAACCCGATC (((((((....))))))),69 °C,-42.5 kcal/mol
GGCGTCGAAAGACTCGCC ((((((....)))..))),50.1 °C,-20.6 kcal/mol
GCGAACGGAAACGCTCGC ((((.((....)).)))),55.7 °C,-41.5 kcal/mol
GATAAGCGAAAGCTCATC (((.(((....))).))),33.8 °C,-15.9 kcal/mol
GCCCACTCGAAAGAGGGC (((..(((....)))))),50.6 °C,-22.5 kcal/mol
GCGAACGCGAAAGCGCGC (((..(((....)))))),60.1 °C,-14.7 kcal/mol
GCGGCCGAAAGGCAACGC ((((((....)))..))),64.3 °C,-19.1 kcal/mol
GTGCGTGCGAAAGCACAC (((..(((....)))))),63.5 °C,-9.15 kcal/mol
GCCAGGCGAAAGCATTGC ((.(.((....)).).)),35.7 °C,-13.1 kcal/mol
GGTATGGGAAACCATACC (((((((....))))))),58 °C,-45.3 kcal/mol
GTACAGACGAAAGTCTAC (((..(((....)))))),29.8 °C,-11.5 kcal/mol
GATCCCACTGGGGATC ((((((....)))))),62.4 °C,-30.7 kcal/mol
GCATGCGAAAGCATGTGC ((((((....)))..))),64 °C,-15.5 kcal/mol
GTGTCCGCGAAAGCGCAC (((..(((....)))))),40.5 °C,-14.1 kcal/mol
GCTGCTGGAAACGGTAGC (((.(.(....).).))),41.3 °C,-31.3 kcal/mol
GCTTCGGGAAACCAAAGC ((((.((....)).)))),41.1 °C,-28.7 kcal/mol
GCGTCACAACGC ((((....)))),55.2 °C,-27.2 kcal/mol
GCATCCGGAAACGAATGC ((((.((....)).)))),45.5 °C,-44.1 kcal/mol
CGAACGAAAGTTCG (((((....))))),68.7 °C,-29.2 kcal/mol
GCGATTCGAAAGAACCGC (((.(((....))).))),53.1 °C,-38.6 kcal/mol
GAGTTCACGAAAGTGCTC (((..(((....)))))),28.1 °C,-10.9 kcal/mol
GTATCCCGAAAGGGTAC (((.(((....)))))),49 °C,-17.9 kcal/mol

Sequence,Tm [1],folding enthalpy [2]
GATAACACGAAAGTGATC (((..(((....)))))),24.9 °C,-10.1 kcal/mol
GGGGACGAAAGTCTCCC ((((((....))).))),60 °C,-23.9 kcal/mol
GCGGCGCGAAAGCGTTGC ((..(((....)))..)),66.5 °C,-21.2 kcal/mol
GGAGATACGAAAGTATCC (((..(((....)))))),40.9 °C,-12.7 kcal/mol
GATCTAGGGCTAGATC ((((((....)))))),43.5 °C,-32.9 kcal/mol
GATCTACCCCTAGATC ((((((....)))))),39.9 °C,-38.4 kcal/mol
GCTCAGCGAAAGCGGCGC ((.(.((....)).).)),58.4 °C,-19.5 kcal/mol
GTCGTGGAAACACGAC ((((((....)))))),68.5 °C,-35.4 kcal/mol
GTCAGAGGAAACTCTGAC (((((((....))))))),61.7 °C,-37.9 kcal/mol
GATCCGATAGCGGATC ((((((....)))))),54.3 °C,-38.9 kcal/mol
GGCTGTCGAAAGACTGCC (((.(((....))).))),63 °C,-41.2 kcal/mol
GATCTGTTAACAGATC ((((((....)))))),54.7 °C,-39.8 kcal/mol
GATTCACGAAAGTGATC (((.(((....)))))),42.3 °C,-13.4 kcal/mol
GGATTCCCGAAAGGGTCC (((..(((....)))))),39.3 °C,-14.6 kcal/mol
GAACACGAAAGTGAATTC ((((((....)))..))),25.1 °C,-13.3 kcal/mol
GCCCGCGGAAACGCGGAC (.(((((....))))).),57 °C,-9.8 kcal/mol
GGGTGAGGAAACTCGTCC ((..(((....)))..)),34.3 °C,-28.5 kcal/mol
GCAGCGCGAAAGCACAGC ((.(.((....)).).)),43.8 °C,-19.9 kcal/mol
GCTCTGACGAAAGTCAGC (((..(((....)))))),31.3 °C,-7.47 kcal/mol
GGAACCGAAAGGTCATCC ((((((....)))..))),28.6 °C,-10.8 kcal/mol
GCAGGGGGAAACCCCTAC (.(((((....))))).),35.4 °C,-14.2 kcal/mol
GCGTTTAGACGC ((((....)))),54 °C,-27.3 kcal/mol
GTACGGGGAAACTCGTAC (((((.(....).))))),50.7 °C,-35.4 kcal/mol

Sequence,Tm [1],folding enthalpy [2]
GCTACGGGAAACCGTGGC ((.((((....)))).)),56.7 °C,-38.2 kcal/mol
GATCATCATAATGATC ((((((....)))))),47.1 °C,-36.3 kcal/mol
ATATCGAAAGATAT (((((....))))),42.2 °C,-15.8 kcal/mol
GAATCCGGAAACGAATTC ((((.((....)).)))),34.1 °C,-21.1 kcal/mol
GTGTCACGAAAGTGTCAC (((.(((....))).))),53.5 °C,-40.4 kcal/mol
CGTATGAAAATACG (((((....))))),47.4 °C,-24.1 kcal/mol
GCAAAGCGAAAGCTAGGC ((..(((....)))..)),48.3 °C,-15.1 kcal/mol
GTATCACGAAAGTGTTAC (((.(((....))).))),42.3 °C,-25.8 kcal/mol
GCAGGGCGAAAGCCTCGC ((..(((....)))..)),52 °C,-16.4 kcal/mol
GTCCAAGGAAACTCGGAC ((((.((....)).)))),38.8 °C,-30.6 kcal/mol
GATCTTACCCAAGATC ((((((....)))))),42.1 °C,-26.2 kcal/mol
GAATCACGAAAGTGGTTC (((.(((....))).))),53.2 °C,-40.3 kcal/mol
GCGTGAGCGAAAGCTCGC (((..(((....)))))),53 °C,-10.4 kcal/mol
GCGGAGCGAAAGCCACGC (((..((....))..))),58.4 °C,-15.7 kcal/mol
GCGATCCTCGC ((((...)))),50.3 °C,-20.9 kcal/mol
GTGTCTCGAAAGAGGCAC (((.(((....))).))),61.3 °C,-38.5 kcal/mol
GCTCACGAAAGTGGTAGC ((((((....)))..))),44.7 °C,-19.7 kcal/mol
GAGGACGAAAGTCCCCTC ((((((....)))..))),42.7 °C,-10.3 kcal/mol
GCATCCACGAAAGTGTGC (((..(((....)))))),37.6 °C,-14.3 kcal/mol
GATCACGAAAGTGGCATC ((((((....)))..))),30.3 °C,-12.3 kcal/mol
GATCTACTGATAGATC ((((((....)))))),39.3 °C,-28.8 kcal/mol
GCGCTCGGAAACGAACGC (((.(((....))).))),55.7 °C,-38.5 kcal/mol
GCCCTCGAAAGAGCAGGC ((((((....)))..))),44.9 °C,-24.8 kcal/mol

Sequence,Tm [1],folding enthalpy [2]
GAAGGGCGAAAGCCATTC (((.(((....))).))),57.1 °C,-22.2 kcal/mol
ATTTCGAAAGAAAT (((((....))))),42.1 °C,-16 kcal/mol
GATCGAACATTCGATC ((((((....)))))),50.7 °C,-38.5 kcal/mol
GATCCTACGCAGGATC ((((((....)))))),51.1 °C,-35 kcal/mol
GCATAACGAAAGTTTGC (((.(((....)))))),46 °C,-25.8 kcal/mol
GGCCAAGGAAACCTGGCC (((((.(....).))))),57.3 °C,-42.3 kcal/mol
GTAAGCGGAAACGTTTAC ((((.((....)).)))),43 °C,-28.2 kcal/mol
GACTATGGAAACATGGTC (((.(((....))).))),45.4 °C,-35.5 kcal/mol
GATCGTACGAACGATC ((((((....)))))),53.3 °C,-34.3 kcal/mol
GTACTCGAAAGAGAGTAC ((((((....)))..))),46.8 °C,-29.4 kcal/mol
GACGCGGCGAAAGCCGTC (((..(((....)))))),32.6 °C,-5.1 kcal/mol
GGTTTCGGAAACGAAGCC ((.((((....)))).)),51.4 °C,-28.2 kcal/mol
GGCCTGGCGAAAGCCGCC (((..(((....)))))),48.7 °C,-15.5 kcal/mol
GATCGCAACAGCGATC ((((((....)))))),69.1 °C,-35.4 kcal/mol
GTTTCCGAAAGGAGCAAC ((((((....)))..))),26.8 °C,-11.8 kcal/mol
GGCGTCGAAAGACACGCC ((((((....)))..))),55 °C,-32 kcal/mol
GGCTCCGAAAGGATGGCC ((((((....)))..))),52.3 °C,-30.9 kcal/mol
GATCAATAGCTTGATC ((((((....)))))),40.5 °C,-29.6 kcal/mol
CGGTTCGGAAACGATCCG (((.(((....))).))),51 °C,-36 kcal/mol
GACTAAGAAATTAGTC ((((((....)))))),40.5 °C,-24.9 kcal/mol
GCACTCCCGAAAGGGTGC (((..(((....)))))),50.7 °C,-24.2 kcal/mol
GCTCGTCGAAAGACAAGC (((.(((....))).))),49.5 °C,-24.7 kcal/mol
GCTGTCGAAAGACGAAGC ((((((....)))..))),44.3 °C,-18.4 kcal/mol
